According to ChEMBL document CHEMBL1128420, “Novel steroidal inhibitors of human cytochrome P45017 alpha (17 alpha-hydroxylase-C17,20-lyase): potential agents for the treatment of prostatic cancer” (J Med Chem, 1995):

How the values were obtained:
[1] = target: T1, Aromatase (Homo sapiens, UniProt P11511); assay: Inhibition of Cytochrome P450 19A1
T1 sequence (P11511 whole entry): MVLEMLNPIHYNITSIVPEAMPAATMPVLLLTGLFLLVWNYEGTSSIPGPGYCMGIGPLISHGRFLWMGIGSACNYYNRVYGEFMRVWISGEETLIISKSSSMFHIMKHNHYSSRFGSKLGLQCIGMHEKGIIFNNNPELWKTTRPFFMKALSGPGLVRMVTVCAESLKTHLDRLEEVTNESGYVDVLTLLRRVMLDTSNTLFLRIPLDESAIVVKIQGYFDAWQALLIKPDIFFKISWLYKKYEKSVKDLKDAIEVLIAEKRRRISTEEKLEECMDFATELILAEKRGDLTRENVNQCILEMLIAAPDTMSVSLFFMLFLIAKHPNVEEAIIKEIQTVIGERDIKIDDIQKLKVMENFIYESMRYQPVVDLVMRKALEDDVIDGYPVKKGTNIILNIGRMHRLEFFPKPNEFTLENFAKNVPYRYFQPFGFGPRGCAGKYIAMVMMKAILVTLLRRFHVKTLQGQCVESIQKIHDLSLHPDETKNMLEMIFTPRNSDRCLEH
How it was run: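 Aromatase from the microsomal fraction of human placenta.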

[2] = target: T2, Steroid 17-alpha-hydroxylase/17,20 lyase (Homo sapiens, UniProt P05093); assay: Ability to inhibit the C17,20-lyase enzyme by 50% using 17-alpha-hydroxyprogesterone as substrate.
T2 sequence (P05093 whole entry): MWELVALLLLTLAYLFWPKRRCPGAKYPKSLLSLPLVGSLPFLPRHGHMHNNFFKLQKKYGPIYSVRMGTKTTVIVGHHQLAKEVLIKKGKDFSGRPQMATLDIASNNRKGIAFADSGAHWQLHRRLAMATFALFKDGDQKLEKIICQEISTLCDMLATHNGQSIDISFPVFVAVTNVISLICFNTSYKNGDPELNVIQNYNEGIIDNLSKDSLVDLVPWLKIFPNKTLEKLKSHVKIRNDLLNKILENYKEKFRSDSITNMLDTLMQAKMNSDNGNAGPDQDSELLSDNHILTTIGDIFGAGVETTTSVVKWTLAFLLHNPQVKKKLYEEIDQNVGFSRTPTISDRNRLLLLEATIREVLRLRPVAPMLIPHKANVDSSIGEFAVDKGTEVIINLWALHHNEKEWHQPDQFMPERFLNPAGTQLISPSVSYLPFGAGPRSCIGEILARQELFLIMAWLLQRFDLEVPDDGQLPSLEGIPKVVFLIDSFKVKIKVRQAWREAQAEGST

[3] = target: T2, Steroid 17-alpha-hydroxylase/17,20 lyase; assay: Ability to inhibit the Steroid 17-alpha-hydroxylase/17,20 lyase enzyme by 50%.
[4] = Inhibition of Steroid 5-alpha-reductase; design: species or system Homo sapiens
How it was run: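 Testosterone 5α-reductase from human benign prostatic tissue.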

| Compound | IC50 [1] | IC50 [2] | IC50 [3] | IC50 [4] |
| --- | --- | --- | --- | --- |
| C[C@]12CC[C@H](O)CC1=CC[C@@H]1[C@@H]2CC[C@]2(C)C(c3ccncc3)=CC[C@@H]12 | > 20 µM | 1 µM | 4 µM |  |
| C[C@]12CC[C@H](O)CC1=CC[C@@H]1[C@@H]2CC[C@]2(C)C(c3ccccn3)=CC[C@@H]12 | > 20 µM | 0.076 µM | 0.27 µM |  |
| C[C@]12CCC(=O)C=C1CCC1C2C(=O)C[C@]2(C)C(c3cccnc3)=CCC12 (some centres not stated) |  | 0.0029 µM | 0.013 µM |  |
| C[C@]12CCC(=O)C=C1CCC1C2CC[C@]2(C)C(c3cccnc3)=CCC12 (some centres not stated) | 1.8 µM |  |  | 10 µM |
| C[C@]12CCC(Oc3c(F)c(F)c(C(F)(F)F)c(F)c3F)=CC1=CCC1C2CC[C@]2(C)C(c3cccnc3)=CCC12 (some centres not stated) |  | > 10 µM | > 10 µM |  |
| C[C@]12CCC(O)CC1=CCC1C2CC[C@]2(C)C(Cc3ccccn3)=CCC12 (some centres not stated) |  | > 10 µM | > 10 µM |  |
| C[C@]12CC[C@H](O)CC1=CCC1C2CC[C@@]2(C)C1CC[C@@H]2c1cccnc1 (some centres not stated) |  | 0.023 µM | 0.047 µM |  |
| C[C@]12CCC3C(CC[C@H]4CC(=O)CC[C@]34C)C1CC=C2c1cccnc1 (some centres not stated) |  | 0.003 µM | 0.0047 µM |  |
| C[C@]12CCC3C(CC=C4C[C@@H](O)CC[C@@]43C)C1CCC2c1ccncc1 (single isomer, unassigned) |  | 0.053 µM | 0.16 µM |  |
| C[C@]12CC[C@H](O)CC1=CC[C@@H]1[C@@H]2CC[C@]2(C)C(c3cccnc3)=CC[C@@H]12 [ABIRATERONE] | > 20 µM |  |  | > 50 µM |
